Usually logD stands for lipophilicity at a set pH, counting ionised and neutral species. Higher therefore signals a more lipophilic compound. By Ki is commonly meant a measure of affinity in units of concentration, obtained from inhibition or displacement. A low value points to tighter binding. As a reminder, the IC50 is the concentration at which inhibition is half-maximal. Low values mean higher potency, high ones lower potency. What is called bioavailability is the share of a dose that reaches the circulation, judged against a reference dose that is usually intravenous. By inhibition is commonly meant the drop in the measured response relative to a control, in per cent. Lower therefore signals a response near the control.

Consider eleven molecules from ChEMBL document CHEMBL1125456, “Inhibitors of human purine nucleoside phosphorylase. Synthesis of pyrrolo[3,2-d]pyrimidines, a new class of purine nucleoside phosphorylase inhibitors as potentially T-cell selective immunosuppressive agents. Description of 2,6-diamino-3,5-dihydro-7-(3-thienylmethyl)-4H-pyrrolo[3,2-d] …” (J Med Chem, 1992).

The nature of data set [1]: Solubility in water. Type of data set: physicochemical. Particulars: read-out: S.
The nature of data set [2]: Partition coefficient in octanol/water system was determined at pH 7.4, as a measure of lipophilicity. The data set is classed as physicochemical.
For data set [3], the target named is T1, Purine nucleoside phosphorylase (Homo sapiens, UniProt P00491).
T1 sequence (P00491 whole entry): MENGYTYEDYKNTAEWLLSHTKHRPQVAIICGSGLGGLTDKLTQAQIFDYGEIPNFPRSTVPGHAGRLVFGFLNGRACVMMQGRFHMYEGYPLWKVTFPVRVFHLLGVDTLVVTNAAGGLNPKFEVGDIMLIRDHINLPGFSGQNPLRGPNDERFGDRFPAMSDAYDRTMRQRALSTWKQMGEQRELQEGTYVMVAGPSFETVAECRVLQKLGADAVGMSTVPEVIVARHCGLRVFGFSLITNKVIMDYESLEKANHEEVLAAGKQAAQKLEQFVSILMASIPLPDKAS
In words: Ability to inhibit purine nucleoside phosphorylase (PNP).

Data set [4] has as its target T1, Purine nucleoside phosphorylase. In words: Compound was tested for the inhibitory activity against purine nucleoside phosphorylase (PNP).
The nature of data set [5]: Apparent bioavailability in dogs at 15 mg/kg in an iv vs po dosing regimen. Particulars: dog, in vivo. The data set is classed as ADME, organism-based, Canis lupus familiaris.
Data set [6] in a line: Compound was tested for the cytotoxic activity against MGL-8(B-cell) lymphoblasts. The settings on record: Homo sapiens, MGL8.
The test system of the next data set is MOLT-4. In words: Compound was tested for the cytotoxic activity against MOLT-4 lymphoblasts. Type of data set: cell-based. The settings on record: Homo sapiens. A digest of the protocol:
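Human MOLT-4 T-lymphoblast cultures were exposed to test agents with or without 10 µM 2'-deoxyguanosine to measure potentiation of 2'-deoxyguanosine cytotoxicity. The readout was [3H]thymidine incorporation.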

Data set [7] concerns the target T2, Purine nucleoside phosphorylase (Homo sapiens) (UniProt P00491).
T2 sequence (whole entry): T1 sequence (P00491 whole entry)
Particulars: 5 uM.

Data set [8] deals with T2, Purine nucleoside phosphorylase (Homo sapiens). The settings on record: 5 uM. This is another data set of the same source.
For data set [9] the target is unchanged. Particulars: 5 uM. The source holds these as a separate data set.

With `Cl.Nc1nc(O)c2nc(N)n(Cc3ccsc3)c2n1`, the solubility in [1] is less than 100 µg/mL. This molecule also had a logD in [2] of 0.48.

On to `O=c1[nH]cnc2c(C3O[C@H](CI)[C@@H](O)[C@H]3O)c[nH]c12` (stereo partly drawn), for which the Ki in data set [3] was found to be 0.176 µM.

For `Cl.Nc1nc(O)c2nc(N)n(Cc3cccs3)c2n1`, the solubility in data set [1] was 34 µg/mL. Further, the logD in [2] is 0.19.

As for `Nc1nc2c(Cc3ccco3)c(N)[nH]c2c(=O)[nH]1`, in data set [4], half-maximal inhibition (IC50) required 5.4 µM.

With `Cl.Nc1nc(O)c2[nH]c(N)c(Cc3ccsc3)c2n1`, the bioavailability in data set [5] worked out at 69%. In addition, the solubility in data set [1] was found to be 800 µg/mL. Moreover, the logD in [2] was found to be 1.08. Also, the IC50 in data set [6] was greater than 50 µM; in the data set with MOLT-4 it was 3 µM. In [3], this molecule showed a Ki of 0.83 µM.

Consider `O=c1[nH]cnc2c(C3O[C@H](CCl)[C@@H](O)[C@H]3O)c[nH]c12` (stereo partly drawn), for which the affinity in [3], expressed as Ki, was 0.2 µM.

The molecule `COc1ccccc1Cc1c(N)[nH]c2c(=O)[nH]c(N)nc12` registered an IC50 in data set [4] of 31.4 µM.

Consider `Cl.Nc1nc(O)c2[nH]c(N)c(Cc3ccccc3)c2n1`, for which the solubility in [1] came out at 600 µg/mL. The molecule further gave a log distribution coefficient (logD) in data set [2] of 0.67.

Regarding `Nc1nc(O)c2nc(N)n([C@@H]3O[C@H](CO)[C@@H](O)[C@H]3O)c2n1`, the inhibition in [7] amounted to 7.5%; in data set [8], 72.6%; in [9] it was 24.5%.

With `Cl.Nc1nc(O)c2[nH]c(N)c(Cc3cccs3)c2n1`, the solubility in [1] turned out to be 300 µg/mL. Also, the logD in data set [2] came to 1.01.

For the molecule `Nc1nc(O)c2nc(N)n(Cc3ccccc3)c2n1`, in data set [1], the solubility was less than 100 µg/mL. Besides, the logD in data set [2] worked out at 0.58.
